Source: PMC11462461 (Heliyon, 2024)

What was measured:
HCT116 cells [1] = assay: MTT assay, HCT116; assay type: cell-based; settings: Homo sapiens, HCT-116, 48 h
Procedure, shortened: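 STR-authenticated, mycoplasma-tested HCT116 cells were grown in 10 % FBS medium at 37 °C. They were seeded in 96-well plates, left to attach overnight, and exposed to increasing concentrations of test compound for 48 h. DMSO-treated cells were the control. MTT formazan was solubilized and read at 570 nm. Experiments were repeated thrice, with SEM error bars.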

HeLa cells = assay: MTT assay, HeLa; assay type: cell-based; settings: Homo sapiens, 48 h
Procedure, shortened: (§1)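 Cells were STR-authenticated and mycoplasma-tested (HEK was a gift; the others were from a national cell repository). They were cultured with 10 % FBS at 37 °C, with or without 5 % CO2, then plated in 96-well plates and allowed to attach overnight. Test compound was added at increasing concentrations for 48 h. Solubilized MTT formazan absorbance was read at 570 nm. At least three independent experiments were run.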

MDA-MB-231 cells = assay: MTT assay, MDA-MB-231; assay type: cell-based; settings: Homo sapiens, MDA-MB-231, 48 h
Procedure, shortened: as §1

HEK cells = assay: MTT assay, normal kidney cells HEK; assay type: cell-based, Human; settings: for IC50: Homo sapiens, HEK293, 48 h
Procedure, shortened: as §1

HCT116 cells [2] = assay: Foci formation assay; assay type: cell-based, Human; settings: HCT116, 12 days, crystal violet
HCT116 cells [3] = assay: Acridine orange/PI dual staining; assay type: cell-based, Human; settings: HCT116, 48 h
HCT116 cells [4] = assay: Hoechst/PI double staining; assay type: cell-based, Human; settings: HCT116, 48 h

Row | SMILES | IC50 (HCT116 cells [1]) [µM] | IC50 (HeLa cells) [µM] | IC50 (MDA-MB-231 cells) [µM] | IC50 (HEK cells) [µM] | toxicity towards normal cell lines (HEK cells; HeK) | colony formation (HCT116 cells [2]) | propidium iodide uptake (live/dead cells) (HCT116 cells [3]) | propidium iodide uptake and nuclear membrane deformation (HCT116 cells [4])
1 | COc1ccc(-c2cc(C(=O)Nc3ccccc3)c3cc(-c4ccc(Cl)cc4)ccc3n2)cc1 [Compound 7d, 6-(4-chlorophenyl)-2-(4-methoxyphenyl)-N-phenylquinoline-4-carboxamide] | 39.8 ± 0.11 | 38.3 ± 0.25 | > 50 | > 50 | – | – | – | –
2 | COc1ccc(-c2cc(C(=O)Nc3ccccc3)c3cc(-c4cc(F)ccc4OC)ccc3n2)cc1 [Compound 7b, 6-(5-Fluoro-2-methoxyphenyl)-2-(4-methoxyphenyl)-N-phenylquinoline-4-carboxamide] | 43.3 ± 0.53 | 41.6 ± 0.58 | > 50 | > 50 | – | – | – | –
3 | COc1ccc(-c2cc(C(=O)Nc3ccccc3)c3cc(-c4cnc(Cl)c(C)c4)ccc3n2)cc1 [Compound 7g, 6-(6-Chloro-5-methylpyridin-3-yl)-2-(4-methoxyphenyl)-N-phenylquinoline-4-carboxamide] | > 50 | > 50 | > 50 | > 50 | – | – | – | –
4 | COc1ccc(F)cc1-c1ccc2nc(-c3ccccc3)cc(C(=O)Nc3ccccc3)c2c1 [Compound 7i, 6-(5-Fluoro-2-methoxyphenyl)-N,2-diphenylquinoline-4-carboxamide] | 44.2 ± 0.08 | > 50 | > 50 | > 50 | – | – | – | –
5 | O=C(Nc1ccccc1)c1cc(-c2ccccc2)nc2ccc(-c3ccccc3)cc12 [Compound 7h, N,2,6-triphenylquinoline-4-carboxamide] | 41.6 ± 0.11 | 43.3 ± 0.31 | 46.3 ± 0.18 | > 50 | – | – | – | –
6 | COc1ccc(-c2cc(C(=O)Nc3ccccc3)c3cc(-c4cc(C)ccc4F)ccc3n2)cc1 [Compound 7f, 6-(2-Fluoro-5-methylphenyl)-2-(4-methoxyphenyl)-N-phenylquinoline-4-carboxamide] | > 50 | > 50 | > 50 | > 50 | – | – | – | –
7 | COc1ccc(-c2cc(C(=O)Nc3ccccc3)c3cc(-c4ccccc4)ccc3n2)cc1 [Compound 7a, 2-(4-methoxyphenyl)-N,6-diphenylquinoline-4-carboxamide] | 35.6 ± 0.06 | 41.3 ± 0.06 | 39.2 ± 0.13 | > 50 | less toxicity towards normal cell lines | inhibit colony formation of colon cancer cells in a concentration dependent manner | propidium iodide uptake in concentration dependent manner | uptake of propidium iodide in concentration dependent manner with nuclear membrane deformation in dead cells
8 | COc1ccc(F)cc1-c1ccc2nc(-c3ccc(F)cc3)cc(C(=O)Nc3ccccc3)c2c1 [Compound 7j, 6-(5-Fluoro-2-methoxyphenyl)-2-(4-fluorophenyl)-N-phenylquinoline-4-carboxamide] | 42.5 ± 0.23 | > 50 | > 50 | > 50 | – | – | – | –
9 | COc1cccc2c1C(=O)c1c(O)c3c(c(O)c1C2=O)C[C@@](O)(C(=O)CO)C[C@@H]3O[C@H]1C[C@H](N)[C@H](O)[C@H](C)O1 [Doxorubicin, reference compound] | 1.26 ± 0.09 | 5.04 ± 0.41 | 5.32 ± 0.11 | 8.23 ± 0.73 | – | – | – | –
10 | COc1ccc(-c2cc(C(=O)Nc3ccccc3)c3cc(-c4cccs4)ccc3n2)cc1 [Compound 7e, 2-(4-methoxyphenyl)-N-phenyl-6-(thiophen-2-yl)quinoline-4-carboxamide] | > 50 | > 50 | > 50 | > 50 | – | – | – | –
11 | COc1ccc(-c2cc(C(=O)Nc3ccccc3)c3cc(-c4cc(Cl)ccc4F)ccc3n2)cc1 [Compound 7c, 6-(5-Chloro-2-fluorophenyl)-2-(4-methoxyphenyl)-N-phenylquinoline-4-carboxamide] | 41.8 ± 0.16 | 42.4 ± 0.37 | > 50 | > 50 | – | – | – | –
